According to ChEMBL document CHEMBL1122115, “Antimalarials. 13. 5-Alkoxy analogues of 4-methylprimaquine” (1982):

Tests used:
Assay type in all cases: functional
Mus musculus [1] = experiment: Antimalarial activity against Plasmodium berghei in mice (Mus musculus) at 640 mg/kg dose administered subcutaneously; toxic; settings: route subcutaneous
Procedure, shortened: (§1)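 Primary mouse screen: groups of five mice infected with a lethal dose of P. berghei 3 days before drug administration. Drug given subcutaneously, routinely in sesame or peanut oil. Mean survival time compared with infected untreated controls; extension in survival time (ΔMST) taken as antimalarial activity.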

Plasmodium cynomolgi [2] = experiment: Radio curative antimalarial activity against Plasmodium cynomolgi in rhesus monkey at 0.75 mg/kg (base/day) peroral dose; cured 3 of 3; settings: route oral
Mus musculus [3] = experiment: Antimalarial activity against Plasmodium berghei in mice (Mus musculus) at 160 mg/kg dose administered subcutaneously; toxic; settings: route subcutaneous; procedure, shortened: as §1
Mus musculus [4] = experiment: Antimalarial activity against Plasmodium berghei in mice (Mus musculus) at 40 mg/kg dose administered subcutaneously; cure/1 toxic; settings: route subcutaneous; procedure, shortened: as §1
Mus musculus [5] = experiment: Antimalarial activity against Plasmodium berghei in mice (Mus musculus) at 20 mg/kg dose administered subcutaneously; cure and active at 1.25 mg/kg; procedure, shortened: as §1
Plasmodium cynomolgi [6] = experiment: Radio curative antimalarial activity against Plasmodium cynomolgi in rhesus monkey at 0.25 mg/kg (base/day) peroral dose; cured 1 of 4; settings: route oral
Mus musculus [7] = experiment: Antimalarial activity against Plasmodium berghei in mice (Mus musculus) at 20 mg/kg dose administered subcutaneously; settings: route subcutaneous; procedure, shortened: as §1
Mus musculus [8] = experiment: Antimalarial activity against Plasmodium berghei in mice (Mus musculus) at 640 mg/kg dose administered subcutaneously; cure/1toxic; settings: route subcutaneous; procedure, shortened: as §1
Mus musculus [9] = experiment: Antimalarial activity against Plasmodium berghei in mice (Mus musculus) at 80 mg/kg dose administered subcutaneously; settings: route subcutaneous; procedure, shortened: as §1
Plasmodium cynomolgi [10] = experiment: Radio curative antimalarial activity against Plasmodium cynomolgi in rhesus monkey at 0.75 mg/kg (base/day) peroral dose; cured 1 of 1; settings: route oral
Mus musculus [11] = experiment: Antimalarial activity against Plasmodium berghei in mice (Mus musculus) at 160 mg/kg dose administered subcutaneously; active; settings: route subcutaneous; procedure, shortened: as §1
Plasmodium cynomolgi [12] = experiment: Radio curative antimalarial activity against Plasmodium cynomolgi in rhesus monkey at 0.5 mg/kg (base/day) peroral dose; cured 13 of 14; settings: route oral
Plasmodium cynomolgi [13] = experiment: Radio curative antimalarial activity against Plasmodium cynomolgi in rhesus monkey at 0.25 mg/kg (base/day) peroral dose; cured 8 of 14; settings: route oral
Mus musculus [14] = experiment: Antimalarial activity against Plasmodium berghei in mice (Mus musculus) at 320 mg/kg dose administered subcutaneously; active; settings: route subcutaneous; procedure, shortened: as §1
Mus musculus [15] = experiment: Antimalarial activity against Plasmodium berghei in mice (Mus musculus) at 40 mg/kg dose administered subcutaneously; settings: route subcutaneous; procedure, shortened: as §1
Mus musculus [16] = experiment: Antimalarial activity against Plasmodium berghei in mice (Mus musculus) at 20 mg/kg dose administered subcutaneously; active/1 toxic; settings: route subcutaneous; procedure, shortened: as §1
Plasmodium cynomolgi [17] = experiment: Radio curative antimalarial activity against Plasmodium cynomolgi in rhesus monkey at 0.25 mg/kg (base/day) peroral dose; cured 2 of 2; settings: route oral
Mus musculus [18] = experiment: Antimalarial activity against Plasmodium berghei in mice (Mus musculus) at 40 mg/kg dose administered subcutaneously; active/1 toxic; settings: route subcutaneous; procedure, shortened: as §1
Mus musculus [19] = experiment: Antimalarial activity against Plasmodium berghei in mice (Mus musculus) at 160 mg/kg dose administered subcutaneously; settings: route subcutaneous; procedure, shortened: as §1
Mus musculus [20] = experiment: Antimalarial activity against Plasmodium berghei in mice (Mus musculus) at 640 mg/kg dose administered subcutaneously; settings: route subcutaneous; procedure, shortened: as §1
Plasmodium cynomolgi [21] = experiment: Radio curative antimalarial activity against Plasmodium cynomolgi in rhesus monkey at 0.125 mg/kg(base/day) peroral dose; Cured 6 of 10; settings: route oral
Plasmodium cynomolgi [22] = experiment: Radio curative antimalarial activity against Plasmodium cynomolgi in rhesus monkey at 0.25 mg/kg (base/day) peroral dose; cured 4 of 4; settings: route oral
Plasmodium cynomolgi [23] = experiment: Radio curative antimalarial activity against Plasmodium cynomolgi in rhesus monkey at 0.75 mg/kg (base/day) peroral dose; cured 4 of 5; settings: route oral
Plasmodium cynomolgi [24] = experiment: Radio curative antimalarial activity against Plasmodium cynomolgi in Rhesus monkey at 0.0625 mg/kg(base/day) peroral dose; Cured 0 of 2; settings: route oral
Mus musculus [25] = experiment: Antimalarial activity against Plasmodium berghei in mice (Mus musculus) at 160 mg/kg dose administered subcutaneously; active/1 toxic; settings: route subcutaneous; procedure, shortened: as §1
Mus musculus [26] = experiment: Antimalarial activity against Plasmodium berghei in mice (Mus musculus) at 320 mg/kg dose administered subcutaneously; active/4 toxic; settings: route subcutaneous; procedure, shortened: as §1
Mus musculus [27] = experiment: Antimalarial activity against Plasmodium berghei in mice (Mus musculus) at 40 mg/kg dose administered subcutaneously; active; settings: route subcutaneous; procedure, shortened: as §1
Plasmodium cynomolgi [28] = experiment: Radio curative antimalarial activity against Plasmodium cynomolgi in rhesus monkey at 0.25 mg/kg (base/day) peroral dose; cured 3 of 4; settings: route oral
Plasmodium cynomolgi [29] = experiment: Radio curative antimalarial activity against Plasmodium cynomolgi in rhesus monkey at 0.0625 mg/kg(base/day) peroral dose; Cured 0 of 5; settings: route oral
Mus musculus [30] = experiment: Antimalarial activity against Plasmodium berghei in mice (Mus musculus) at 80 mg/kg dose administered subcutaneously; active; settings: route subcutaneous; procedure, shortened: as §1
Plasmodium cynomolgi [31] = experiment: Radio curative antimalarial activity against Plasmodium cynomolgi in Rhesus monkey at 0.125 mg/kg(base/day) peroral dose; Cured 11 of 13; settings: route oral
Plasmodium cynomolgi [32] = experiment: Radio curative antimalarial activity against Plasmodium cynomolgi in rhesus monkey at 0.5 mg/kg (base/day) peroral dose; cured 1 of 1; settings: route oral
Plasmodium cynomolgi [33] = experiment: Radio curative antimalarial activity against Plasmodium cynomolgi in rhesus monkey at 0.75 mg/kg (base/day) peroral dose; cured 4 of 4; settings: route oral
Plasmodium cynomolgi [34] = experiment: Radio curative antimalarial activity against Plasmodium cynomolgi in rhesus monkey at 0.5 mg/kg (base/day) peroral dose; cured 10 of 12; settings: route oral
Plasmodium cynomolgi [35] = experiment: Radio curative antimalarial activity against Plasmodium cynomolgi in rhesus monkey at 0.25 mg/kg (base/day) peroral dose; cured 0 of 2; settings: route oral
Mus musculus [36] = experiment: Antimalarial activity against Plasmodium berghei in mice (Mus musculus) at 320 mg/kg dose administered subcutaneously; toxic; settings: route subcutaneous; procedure, shortened: as §1

With `COc1cc(NC(C)CCCCN)c2nccc(C)c2c1OC` (centres undefined) the “Delta MST” value (Mus musculus [1]) was 5 days, the Cured animals (Plasmodium cynomolgi [2]) was 3 and the “Delta MST” value (Mus musculus [3]) was 5 days. The number of mice cured (Mus musculus [4]) was 1 mice, the “Delta MST” value (Mus musculus [5]) was 3 days and the Cured animals (Plasmodium cynomolgi [6]) was 1.

With `COc1cc(NC(C)CCCN)c2nccc(C)c2c1` (centres undefined) the “Delta MST” value (Mus musculus [7]) was 3.1 days, the “Delta MST” value (Mus musculus [8]) was 3 days and the “Delta MST” value (Mus musculus [9]) was 5.5 days. The Cured animals (Plasmodium cynomolgi [10]) was 1, the “Delta MST” value (Mus musculus [11]) was 9.1 days and the Cured animals (Plasmodium cynomolgi [12]) was 13. The Cured animals (Plasmodium cynomolgi [13]) was 8, the “Delta MST” value (Mus musculus [14]) was 10.1 days and the “Delta MST” value (Mus musculus [15]) was 4.9 days.

`COc1cc(NCCCCC(C)N)c2nccc(C)c2c1OC` (centres undefined) was tested, and the “Delta MST” value (Mus musculus [1]) was 5 days, the “Delta MST” value (Mus musculus [16]) was 7.5 days and the Cured animals (Plasmodium cynomolgi [2]) was 3. The “Delta MST” value (Mus musculus [3]) was 5 days, the Cured animals (Plasmodium cynomolgi [17]) was 2 and the “Delta MST” value (Mus musculus [18]) was 8.7 days.

With `Cc1ccnc2c(NC(C)CCCN)cc3c(c12)OCO3` (centres undefined) the “Delta MST” value (Mus musculus [19]) was 0.1 days, the “Delta MST” value (Mus musculus [20]) was 0.3 days and the “Delta MST” value (Mus musculus [15]) was 0.1 days.

For `CCC(CCCN)Nc1cc(OC)c(OC)c2c(C)ccnc12` (centres undefined), the “Delta MST” value (Mus musculus [1]) was 5 days, the Cured animals (Plasmodium cynomolgi [21]) was 6 and the Cured animals (Plasmodium cynomolgi [22]) was 4. The Cured animals (Plasmodium cynomolgi [23]) was 4, the “Delta MST” value (Mus musculus [3]) was 5 days and the “Delta MST” value (Mus musculus [15]) was 0.1 days. For the same compound, the Cured animals (Plasmodium cynomolgi [24]) was 0.

For `COc1cc(NC(C)CCCN)c2nccc(C)c2c1OC` (centres undefined), the “Delta MST” value (Mus musculus [25]) was 9.9 days, the “Delta MST” value (Mus musculus [7]) was 5.7 days and the “Delta MST” value (Mus musculus [26]) was 11.9 days. The “Delta MST” value (Mus musculus [27]) was 7.1 days, the “Delta MST” value (Mus musculus [1]) was 5 days and the Cured animals (Plasmodium cynomolgi [28]) was 3. The Cured animals (Plasmodium cynomolgi [29]) was 0, the “Delta MST” value (Mus musculus [30]) was 8.9 days and the Cured animals (Plasmodium cynomolgi [31]) was 11. For the same compound, the Cured animals (Plasmodium cynomolgi [32]) was 1.

In the case of `COc1cc(NC(C)CCCN)c2ncccc2c1` (centres undefined) [PRIMAQUINE], the “Delta MST” value (Mus musculus [1]) is reported as 5 days, the “Delta MST” value (Mus musculus [30]) is reported as 9.4 days and the “Delta MST” value (Mus musculus [3]) is reported as 2 days. The Cured animals (Plasmodium cynomolgi [33]) was 4, the Cured animals (Plasmodium cynomolgi [34]) was 10 and the Cured animals (Plasmodium cynomolgi [35]) was 0. For the same compound, the “Delta MST” value (Mus musculus [36]) was 5 days and the “Delta MST” value (Mus musculus [15]) was 5 days.
